Most compounds without a hit are left out; they make up all but 2.8% or so of the library.
SIRT5 block: inhibitors of human sirtuin-5 desuccinylase; Purified SirT5, succinyl-peptide AMC, trypsin-coupled fluorescence; AID 652115; inhibition, % at 15 µM; actives 1.1% (n = 330,000); in the data active means inhibition above about 15%
E-sel inducer: E-selectin induction on HUVECs; HUVEC E-selectin immunofluorescence imaging; normalized: neutral wells 0, TNF-alpha wells 100; actives 0.37% (n = 260,000); AID 686992; P16581; activation, % at 7.58 µM;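 active means mean E-selectin-positive cell signal at least 10% of the positive control, reached in at least 60% of replicates, without over 20% cell loss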
Target sequence (P16581 whole entry, looked up): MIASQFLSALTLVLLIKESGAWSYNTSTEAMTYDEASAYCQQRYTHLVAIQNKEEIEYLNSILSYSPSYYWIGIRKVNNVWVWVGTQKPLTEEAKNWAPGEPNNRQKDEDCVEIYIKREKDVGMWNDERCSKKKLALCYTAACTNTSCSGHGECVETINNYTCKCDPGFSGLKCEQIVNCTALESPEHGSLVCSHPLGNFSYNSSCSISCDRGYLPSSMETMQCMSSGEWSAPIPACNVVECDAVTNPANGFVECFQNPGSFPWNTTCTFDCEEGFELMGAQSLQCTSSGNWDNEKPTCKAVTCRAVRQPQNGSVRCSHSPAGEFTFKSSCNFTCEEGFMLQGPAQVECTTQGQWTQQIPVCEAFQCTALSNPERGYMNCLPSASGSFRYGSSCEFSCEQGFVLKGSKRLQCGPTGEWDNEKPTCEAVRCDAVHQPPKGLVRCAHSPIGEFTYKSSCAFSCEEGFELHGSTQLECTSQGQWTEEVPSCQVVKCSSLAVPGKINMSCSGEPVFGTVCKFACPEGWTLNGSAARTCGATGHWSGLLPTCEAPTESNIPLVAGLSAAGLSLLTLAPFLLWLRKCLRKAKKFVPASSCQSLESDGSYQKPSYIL
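Assay system: HUVEC, human umbilical vein endothelial cells / Amount: 3,000 HUVEC/well / Controls: TNF-alpha positive control, DMSO neutral control / Compound dosing: single concentration / Medium: EGM-2 over gelatin coat / Evaluation: percent E-selectin-positive cells / Signal: immunofluorescence imaging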
DENV2 CPE: inhibitors of DENV2 cytopathic effect; DENV2-infected cells, cytopathic effect rescue, plate reader; CPE inhibition, % at 9.99 µM; actives 1.7% (n = 350,000); in the data active means CPE inhibition above about 20%, passing the limit was not always enough; tested in BHK-21 cells
Of the large screens only hits and unclear results are named; the others gave an inactive call; ! = not confirmed by another sample.

COc1cccc(-c2ccc(C3[C@H]4CNC[C@@H]3N4C(=O)Nc3ccc(C(F)(F)F)cc3)cc2)c1 (stereo partly specified)	DENV2 CPE 33! (no result: SIRT5 block)
Cc1cccc(S(=O)(=O)N2CC[C@@H]3[C@@H](CO)N(C)c4ccc(-c5ccccc5F)cc4[C@@H]32)c1	DENV2 CPE 34.6
COC(c1ccccc1)c1nnc(CCC(=O)N(C)C(C2CC2)C2CC2)o1 (stereo unspecified)	SIRT5 block 15.2 (no result: E-sel inducer)
CCn1c2ccccc2c2nnc(SCN3C(=O)c4ccccc4C3=O)nc21	E-sel inducer 120.9
CCCOc1ccc(NC(=O)Cc2ccc(S(=O)(=O)N3CCOCC3)s2)cc1OCCC	none
CCN(CC)C1CCN(Cc2c(C(=O)N3CCCCCCC3)nc3ccc(Cl)cn23)C1 (stereo unspecified)	DENV2 CPE 35
CCc1cc2c(=O)c(-c3cnn(-c4ccccc4)c3)c(C)oc2cc1OCC(=O)Nc1cccc(C)c1	SIRT5 block 27 (no result: E-sel inducer)
O=C(N[C@H]1CC[C@H](CCNC(=O)C2CCCCC2)O[C@H]1CO)c1ccccn1	none
CC(C)CC#Cc1ccc2c(c1)O[C@@H](CN(C)C(=O)c1cccc(F)c1)[C@H](C)CN([C@H](C)CO)S2(=O)=O	SIRT5 block 16
C[C@H]1CN([C@@H](C)CO)C(=O)c2cc(C#CC3CCCCC3)cnc2O[C@@H]1CN(C)C(=O)Nc1ccccc1	SIRT5 block 15
COc1cccc(NC(=O)N[C@H]2C=C[C@H](CC(=O)N3CCCCC3)O[C@H]2CO)c1	none
Cc1ccc(S(=O)(=O)N[C@@H]2CC[C@@H](CCn3cc(C4CC4)nn3)O[C@H]2CO)cc1	none
O=C(Nc1nc(-c2ccc3c(c2)OCO3)cs1)C1COc2ccccc2O1 (stereo unspecified)	SIRT5 block 16 (no result: E-sel inducer)
COc1ccc(OC)c(-c2cc(C(F)(F)F)c3c(n2)sc2c(O)cc(=O)[nH]c23)c1	none (no result: E-sel inducer)
CCOc1cc(/C=N/N=C2/NC(=O)C(CC(=O)O)S2)ccc1OS(=O)(=O)c1ccc(C)cc1 (stereo unspecified)	none (no result: E-sel inducer)
O=C(O)COc1c(Cl)cc(/C=C2\NC(=O)NC2=O)cc1Br	none (no result: E-sel inducer)
Cc1cccc(S(=O)(=O)N2C[C@@H](O)COC[C@@H]3O[C@H](CC(=O)N4CCN(C)CC4)CC[C@H]32)c1	none
CCC(=O)Nc1ccc2c(c1)OC[C@@H](C)N(C(=O)c1cccnc1)C[C@H](C)[C@H](OC)CN(C)C2=O	none
COc1cccc(S(=O)(=O)N[C@@H]2CC[C@H](CCNC(=O)Nc3cc(F)ccc3F)O[C@@H]2CO)c1	DENV2 CPE inconclusive
CC(=O)c1ccc2c3c(cc(C)c2c1)CCCC3	DENV2 CPE 24.8 (no result: SIRT5 block)
CCC(=O)N1CC2(C1)[C@@H](c1ccccc1)[C@@H](CO)N2CC1CCOCC1	none
CCCNC(=O)N[C@@H]1CC[C@H](CCn2cc(C3CCCC3)nn2)O[C@H]1CO	none
c1ccc(C[C@H]2CN=C(Nc3ccccc3)N2CCCC2CCCCC2)cc1	none (no result: SIRT5 block)
CC(C)NC(=O)Nc1ccc2c(c1)C(=O)N([C@@H](C)CO)C[C@@H](C)[C@@H](CN(C)Cc1ccc(Cl)c(Cl)c1)O2	none
Cc1noc(C)c1S(=O)(=O)N(C)C[C@H]1Oc2ccc(NS(=O)(=O)c3ccccc3)cc2CC(=O)N([C@H](C)CO)C[C@H]1C	none
COCC(=O)N1CC[C@@H]2[C@H](CO)Nc3ccc(-c4cccc(C#N)c4)cc3[C@@H]21	DENV2 CPE 44
C[C@H](CO)N1C[C@H](C)[C@H](CN(C)Cc2ccc(C(F)(F)F)cc2)OCCCC[C@H](C)Oc2ccc(NC(=O)CCCN(C)C)cc2C1=O	none
CCCNC(=O)N(C)C[C@H]1Oc2cc(C#CC(C)C)ccc2S(=O)(=O)N([C@H](C)CO)C[C@H]1C	none
CCCNC(=O)C[C@@H]1CC[C@@H]2[C@H](COc3ccc(NC(=O)COC)cc3C(=O)N2C)O1	DENV2 CPE inconclusive (no result: SIRT5 block)
O=C(C[C@H]1C[C@@H]2c3cc(NC(=O)Nc4ccccc4)ccc3O[C@@H]2[C@@H](CO)O1)NCc1cccc(F)c1	none
C[C@@H]1CN([C@H](C)CO)C(=O)c2cc(NC(=O)Cn3cnnn3)ccc2O[C@@H]1CN(C)S(=O)(=O)c1ccccc1	E-sel inducer 60
COc1ccc(NC(=O)N2C[C@@H](O)COC[C@@H]3O[C@@H](CC(=O)NCc4ccccc4OC)CC[C@H]32)cc1	none
C[C@@H]1CCCCO[C@@H](CN(C)C(=O)c2ccccc2)[C@@H](C)CN([C@@H](C)CO)C(=O)c2cc(NS(=O)(=O)c3ccc(Cl)cc3)ccc2O1	DENV2 CPE 21
C[C@@H]1CN([C@H](C)CO)C(=O)c2cccc(NS(C)(=O)=O)c2O[C@@H]1CN(C)Cc1ccc(Cl)c(Cl)c1	none
O=C1CCc2cc(S(=O)(=O)NCCc3ccc(Cl)cc3)cc3c2N1CC3	DENV2 CPE 97
CCNC(=O)C[C@H]1CC[C@@H]2[C@H](COC[C@@H](O)CN2C(=O)c2ccccn2)O1	none (no result: SIRT5 block)
CCOc1ccc(/C=C/C(=O)N(CC)CC(=O)Nc2c(F)cccc2F)cc1OC	none (no result: SIRT5 block)
O=C(NCC1CC1)[C@H]1[C@H](CO)[C@H]2Cn3c(ccc(C4=CCCCC4)c3=O)[C@H]2N1Cc1ccccc1F	none
COc1ccc(NC(=O)N2CC(=O)N3[C@H](CO)[C@H](c4ccc(C#CCC5CCCC5)cc4)[C@@H]3C2)cc1	none
COc1cccc(NC(=O)N[C@@H]2C=C[C@@H](CC(=O)N3CCCCC3)O[C@H]2CO)c1	none
CCC(=O)N(C)C[C@H]1Oc2cc(-c3cccc(F)c3)ccc2S(=O)(=O)N([C@@H](C)CO)C[C@@H]1C	none
C[C@@H]1CN([C@@H](C)CO)C(=O)c2cc(C3=CCCC3)cnc2O[C@@H]1CN(C)C(=O)NC1CCCC1	none (no result: E-sel inducer)
O=C(c1ccncc1)N1CC(=O)N2[C@@H](CO)[C@H](c3ccc(-c4ccccc4F)cc3)[C@@H]2C1	none
COc1ccccc1CCN=C(N)NS(=O)(=O)c1ccc(F)cc1	DENV2 CPE 55
C[C@H](CO)N1C[C@H](C)[C@H](CN(C)S(C)(=O)=O)Oc2ccc(NS(=O)(=O)c3ccc(F)cc3)cc2CC1=O	none
CC1(C)CC2CC(C)(CN2C(=O)c2cc(-c3ccccc3O)on2)C1 (stereo unspecified)	SIRT5 block 16
C[C@H](CO)N1C[C@H](C)[C@H](CN(C)CC2CC2)Oc2cc(-c3cccc(F)c3)ccc2S1(=O)=O	none
CCC(C)N(C(=O)CSc1nnc(-c2cccs2)n1C1CC1)C1CCS(=O)(=O)C1 (stereo unspecified)	none
C[C@H]1CN([C@@H](C)CO)C(=O)c2cc(C#CC3CC3)cnc2O[C@@H]1CN(C)C(=O)c1ccccc1	none
C[C@H](CO)N1C[C@H](C)[C@@H](CN(C)C(=O)c2ccncc2)Oc2ncc(C#CC3CCCC3)cc2C1=O	none (no result: SIRT5 block, DENV2 CPE)
CSc1nc2c(=S)[nH]c(=S)[nH]c2s1	DENV2 CPE 87
CN1c2ccc(-c3ccccc3F)cc2[C@H]2[C@H](CCN2S(=O)(=O)c2ccccc2)[C@@H]1CO	DENV2 CPE 20.9
CCS(=O)(=O)N1CCCCN2[C@H](CO)[C@@H](c3ccc(-c4ccc(C#N)cc4)cc3)[C@@H]2C1	DENV2 CPE 65
CCS(=O)(=O)Nc1ccc2c(c1)C(=O)N(C)C[C@H](OC)[C@H](C)CN(C(=O)COC)[C@@H](C)CO2	none
O=C(Nc1ccc(Cl)c(Cl)c1)N[C@H]1CC[C@H](CCn2cc(C3CCCC3)nn2)O[C@H]1CO	none

Bioassay records from PubChem BioAssay.
